Test results from ChEMBL document CHEMBL2163277, “The selectivity of austocystin D arises from cell-line-specific drug activation by cytochrome P450 enzymes” (J Nat Prod, 2011).
Calls of active or inactive are those of the source. No cut-off for these calls is given here.

Assays:
MCF7 [1] = assay: Growth inhibition of human MCF7 cells at up to 10 uM after 72 hrs by celltiter-blue viability assay; assay type: functional, cell-based
MCF7 [2] = assay: Induction of DNA damage in human MCF7 cells assessed as H2AX phosphorylation up to 10 uM after 4 hrs by Western blot analysis; assay type: functional, cell-based
Summary of the method: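 In-cell Western: MCF7 at 10 000 cells/well, dosed 24 h later with 3-fold serial dilutions (final DMSO 0.1%); 4 h at 37 °C, paraformaldehyde fixation, anti-phospho-H2AX Ser139 with IR800 secondary, DRAQ5 for normalization (800/700 nm ratio); duplicate or triplicate wells, scaled to 0.1% DMSO (0%) and 10 μM etoposide (100%); nonlinear curve fit.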

HCT-15 [3] = assay: Induction of DNA damage in human HCT15 cells assessed as H2AX phosphorylation after 4 hrs by Western blot analysis; assay type: functional, cell-based
Summary of the method: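 HCT-15 cells at 10 000/well, dosed 4 h at 37 °C, 0.1% DMSO final. In-cell Western with anti-phospho-H2AX (Ser139) and DRAQ5. 800/700 nm ratio normalized to 0.1% DMSO (0%) and 10 μM etoposide (100%). Curve fit by nonlinear regression.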

HCT-15 [4] = assay: Cytotoxicity against MDR1 expressing human HCT15 cells; assay type: functional, cell-based
Summary of the method: (§1)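 Cells (HUVEC from Lonza, others from ATCC) seeded at 2500–10 000 cells/well 24 h before dosing. 3-fold serial dilutions in DMSO, 0.1% DMSO final. Cell-Titer Blue read at 0 h and 72 h.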

MCF7 [5] = assay: Growth inhibition of human MCF7 cells after 72 hrs by celltiter-blue viability assay; assay type: functional; summary of the method: as §1
[6] = Growth inhibition of human MCF10A cells after 72 hrs by celltiter-blue viability assay; assay type: cell-based, MCF-10A; summary of the method: as §1
[7] = Growth inhibition of human U87 cells after 72 hrs by celltiter-blue viability assay; assay type: functional, U-87MG ATCC; details: U-87 MG; summary of the method: as §1
SR = assay: Growth inhibition of human SR cells after 72 hrs by celltiter-blue viability assay; assay type: functional; summary of the method: as §1
HeLa [8] = assay: Growth inhibition of human HeLa cells after 72 hrs by celltiter-blue viability assay; assay type: functional; summary of the method: as §1
A549 = assay: Growth inhibition of human A549 cells after 72 hrs by celltiter-blue viability assay; assay type: functional; details: A549, 72 h; summary of the method: as §1
[9] = Growth inhibition of HUVEC after 72 hrs by celltiter-blue viability assay; assay type: cell-based; details: human; summary of the method: as §1
[10] = target: ATP-dependent translocase ABCB1 (Homo sapiens, UniProt P08183); assay: Inhibition of MDR1 in human HCT15 cells assessed as calcein-AM efflux at 10 uM by fluorescence assay; assay type: cell-based; details: hct-15, 10 µM
MDA-MB-231 = assay: Growth inhibition of human MDA-MB-231 cells after 72 hrs by celltiter-blue viability assay; assay type: functional; details: MDA-MB-231, 72 h; summary of the method: as §1
PC-3 = assay: Growth inhibition of human PC3 cells after 72 hrs by celltiter-blue viability assay; assay type: functional; details: PC-3, 72 h; summary of the method: as §1
SW-620 [11] = assay: Growth inhibition of human SW620 cells after 72 hrs by celltiter-blue viability assay; assay type: functional; details: SW-620, 72 h; summary of the method: as §1
HCT-15 [12] = assay: Growth inhibition of human HCT15 cells after 72 hrs by celltiter-blue viability assay; assay type: functional; details: HCT-15, 72 h; summary of the method: as §1
[13] = Growth inhibition of human MES-SA cells after 72 hrs by celltiter-blue viability assay; assay type: functional; summary of the method: as §1
[14] = Growth inhibition of human MES-SA/MX2 cells after 72 hrs by celltiter-blue viability assay; assay type: functional; details: MX2, 72 h; summary of the method: as §1
HCT-15 [15] = assay: Induction of DNA damage in human HCT15 cells assessed as H2AX phosphorylation after 1 hr by Western blot analysis; assay type: functional, cell-based
Summary of the method: (§2)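 In-cell Western for pSer139 H2AX after 1 h dosing. Cells at 10 000/well plated 24 h ahead, 0.1% DMSO final. Fixed in 4% paraformaldehyde, permeabilized, stained with anti-phospho-H2AX plus IR800CW secondary and DRAQ5. 800/700 nm ratio, duplicate or triplicate wells, normalized to 0.1% DMSO (0%) and 10 μM etoposide (100%).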

SW-620 [16] = assay: Induction of DNA damage in human SW620 cells assessed as H2AX phosphorylation after 1 hr by Western blot analysis; assay type: functional, cell-based; summary of the method: as §2
HeLa [17] = assay: Induction of DNA damage in human HeLa cells assessed as H2AX phosphorylation after 1 hr by Western blot analysis; assay type: functional, cell-based; summary of the method: as §2
HCT-15 [18] = assay: Growth inhibition of human HCT15 cells at 0.5 to 2 uM after 72 hrs by celltiter-blue viability assay in presence of CYP inhibitor ketoconazole; assay type: functional, cell-based
Summary of the method: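 HCT-15 cells exposed to 0.5, 1 or 2 μM test agent across a ketoconazole dose range, 0.1% DMSO final. Cell-Titer Blue read at 0 and 72 h. Growth normalized to DMSO controls at 0 h and 72 h.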

HCT-15 [19] = assay: Induction of DNA damage in human HCT15 cells assessed as H2AX phosphorylation after 4 hrs by Western blot analysis presence of CYP inhibitor ketoconazole; assay type: functional, cell-based
Summary of the method: (§3)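 Cells pretreated 1 h with 10 μM ketoconazole, then dosed 4 h. pSer139 H2AX measured by in-cell Western as 800/700 nm ratio (DRAQ5 normalization), scaled to 0.1% DMSO (0%) and 10 μM etoposide (100%). In SW620 cells, test agent at 10 μM with 20 μM camptothecin as comparator.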

Liver = assay: Induction of DNA damage in human liver microsomes assessed as conversion of supercoiled plasmid DNA to nicked DNA by at 100 nM by agarose gel electrophoresis in presence of NADPH generating system; assay type: functional; details: Microsome
Summary of the method: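 Supercoiled pLenti6 plasmid (120 μg/mL) incubated 4 h at 37 °C with compound (100 nM–1 μM, 1% DMSO) plus or minus human liver microsomes (0.25 mg/mL) and NADPH regenerating system (1.5 mM NADP, 12.5 mM G6P, 0.25 U/mL G6PDH, 100 mM phosphate pH 7.5, 5 mM MgCl2). Phenol/chloroform stop, DNA purified, 0.8% agarose gel for nicked versus supercoiled forms.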

SW-620 [20] = assay: Induction of DNA damage in human SW620 cells assessed as H2AX phosphorylation at 10 uM in presence of CYP inhibitor ketoconazole; assay type: functional, cell-based; summary of the method: as §3
HCT-15 [21] = assay: Ratio of austocystin D GI50 to verapamil GI50 for MDR1 expressing human HCT15 cells; assay type: functional
MCF7 [22] = assay: Selectivity ratio of GI50 for human MCF7 cells over GI50 for human MES-SA cells; assay type: functional
MCF7 [23] = assay: Selectivity ratio of GI50 for human MCF7 cells over GI50 for human MCF10A cells
MCF-10A = assay: Growth inhibition of human MCF10A cells after 72 hrs by celltiter-blue viability assay relative to control; assay type: cell-based
Summary of the method: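 MCF10A seeded at 2500–10 000 cells/well 24 h before dosing. 3-fold serial dilutions, 0.1% DMSO final. Cell-Titer Blue read at 0 and 72 h. Growth normalized to DMSO controls at 0 h (0%) and 72 h (100%). Dose-response fitted by nonlinear regression.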

Chain of ATP-dependent translocase ABCB1 (P08183 whole entry): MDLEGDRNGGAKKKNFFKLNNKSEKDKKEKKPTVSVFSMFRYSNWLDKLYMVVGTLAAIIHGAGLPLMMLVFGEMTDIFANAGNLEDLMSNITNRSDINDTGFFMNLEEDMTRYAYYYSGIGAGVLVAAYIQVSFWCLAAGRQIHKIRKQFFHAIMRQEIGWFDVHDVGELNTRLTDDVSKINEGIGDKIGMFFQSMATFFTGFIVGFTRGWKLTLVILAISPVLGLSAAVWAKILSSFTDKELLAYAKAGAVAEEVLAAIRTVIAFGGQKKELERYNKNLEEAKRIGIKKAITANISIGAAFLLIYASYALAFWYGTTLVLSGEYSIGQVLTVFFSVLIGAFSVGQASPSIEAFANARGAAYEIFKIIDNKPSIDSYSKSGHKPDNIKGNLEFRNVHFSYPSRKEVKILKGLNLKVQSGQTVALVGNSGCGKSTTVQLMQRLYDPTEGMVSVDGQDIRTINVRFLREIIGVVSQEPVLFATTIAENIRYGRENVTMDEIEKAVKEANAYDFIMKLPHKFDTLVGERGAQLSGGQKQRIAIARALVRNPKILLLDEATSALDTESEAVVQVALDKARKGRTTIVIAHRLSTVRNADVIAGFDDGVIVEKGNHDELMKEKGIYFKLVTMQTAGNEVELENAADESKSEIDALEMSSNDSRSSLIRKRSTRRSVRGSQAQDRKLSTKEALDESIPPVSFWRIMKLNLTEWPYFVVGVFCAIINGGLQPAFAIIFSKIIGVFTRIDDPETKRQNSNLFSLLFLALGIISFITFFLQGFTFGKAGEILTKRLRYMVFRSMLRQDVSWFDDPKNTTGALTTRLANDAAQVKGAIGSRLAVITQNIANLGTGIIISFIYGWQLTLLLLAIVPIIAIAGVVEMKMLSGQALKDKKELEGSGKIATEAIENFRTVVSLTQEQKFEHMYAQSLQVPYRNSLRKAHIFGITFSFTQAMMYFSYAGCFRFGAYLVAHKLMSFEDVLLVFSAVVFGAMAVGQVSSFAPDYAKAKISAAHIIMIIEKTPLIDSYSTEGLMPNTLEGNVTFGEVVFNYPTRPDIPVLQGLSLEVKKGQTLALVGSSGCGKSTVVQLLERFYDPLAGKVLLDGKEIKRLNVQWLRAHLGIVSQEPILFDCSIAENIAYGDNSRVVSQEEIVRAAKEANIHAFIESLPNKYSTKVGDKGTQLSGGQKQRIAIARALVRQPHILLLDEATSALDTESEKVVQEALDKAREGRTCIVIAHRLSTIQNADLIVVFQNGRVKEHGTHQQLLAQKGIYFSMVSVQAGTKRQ

## CC(C)(O)CCc1ccc(O)c2c(=O)c3c(O)c4c(cc3oc12)O[C@H]1OCC[C@@]41O
MCF7 [1]
  growth inhibition (GI): inactive
MCF7 [2]
  Activity: inactive

## CC[C@@]1(O)C(=O)OCc2c1cc1n(c2=O)Cc2cc3ccccc3nc2-1
HCT-15 [3]
  Activity: Dose-dependent effect

## COc1ccc(CCN(C)CCCC(C#N)(c2ccc(OC)c(OC)c2)C(C)C)cc1OC (stereo not drawn)
HCT-15 [4]
  Activity: Active

## COc1cc2c(c3oc(=O)c4c(c13)CCC4=O)[C@@H]1C=CO[C@@H]1O2 [AFLATOXIN]
MCF7 [5]
  GI50: > 5 µM
[6]
  GI50 at 72 h: > 5 µM

## CC(C)(O)CCc1ccc(O)c2c(=O)c3c(O)c4c(cc3oc12)O[C@H]1OC=C[C@@]41O [AUSTOCYSTIN D]
MCF7 [5]; MCF7, 72 h
  GI50: < 0.001 µM
[7]
  GI50: 4.95 µM
SR
  GI50: 0.016 µM
HeLa [8]
  GI50: > 5 µM
A549
  GI50: > 5 µM
[6]
  GI50 at 72 h: 3.51 µM
[9]
  GI50 at 72 h: 4.25 µM
[10]
  inhibition (INH): Active
MDA-MB-231
  GI50: 0.549 µM
PC-3
  GI50: 0.003 µM
SW-620 [11]
  GI50: 0.027 µM
HCT-15 [12]
  GI50: 0.042 µM
[13]
  GI50: > 10 µM
[14]
  GI50: 3.36 µM
HCT-15 [4]
  Activity: Active
HCT-15 [15]
  Activity: Active
SW-620 [16]
  Activity: Active
HeLa [17]
  Activity: Active
HCT-15 [18]
  growth inhibition (GI): inactive
HCT-15 [19]
  Activity: inactive
Liver
  Activity: Active
SW-620 [20]
  Activity: inactive
HCT-15 [21]
  RatioGI50: >1000
MCF7 [22]
  RatioGI50: >10000
MCF7 [23]
  RatioGI50: >1000

## COc1cccc2c1C(=O)c1c(O)c3c(c(O)c1C2=O)C[C@@](O)(C(=O)CO)C[C@@H]3O[C@H]1C[C@H](N)[C@H](O)[C@H](C)O1 [DOXORUBICIN]
MCF7 [5]; MCF7, 72 h
  GI50: > 5 µM
[6]
  GI50 at 72 h: > 5 µM
HCT-15 [3]
  Activity: Dose-dependent effect
MCF-10A
  fold change (FC): 50

## COc1cc([C@@H]2c3cc4c(cc3[C@@H](O[C@@H]3O[C@@H]5CO[C@@H](C)O[C@H]5[C@H](O)[C@H]3O)[C@H]3COC(=O)[C@H]23)OCO4)cc(OC)c1O [ETOPOSIDE]
MCF7 [5]; MCF7, 72 h
  GI50: > 5 µM
[6]
  GI50 at 72 h: > 5 µM
MCF-10A
  fold change (FC): 50
